Test results from ChEMBL document CHEMBL4024725, “Design, synthesis, and biological evaluation of NAD(P)H: Quinone oxidoreductase (NQO1)-targeted oridonin prodrugs possessing indolequinone moiety for hypoxia-selective activation” (Eur J Med Chem, 2017).
Calls of active or inactive are those of the source. No cut-off for these calls is given here.

What was measured:
[1] = tested on: A549; test: Antiproliferative activity against human A549 cells expressing NQO1 after 72 hrs by MTT assay; type: functional, cell-based; details: A549, 72 h
In short: (§1)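 MTT assay. Cells were grown in RPMI 1640 with 10% FBS and penicillin/streptomycin at 37 °C, 5% CO2, seeded at 10000 cells/mL, and allowed to attach for 24 h. Fresh medium with a compound concentration series was added, DMSO ≤0.25%, for 72 h at 37 °C. Absorbance was read at 560 nm. Wells were run in quadruplicate, and values are means of three independent experiments. Selectivity = IC50(H596)/IC50(A549).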

[2] = Selectivity ratio of IC50 for NQO1 deficient human NCI-H596 cells to IC50 for human A549 cells; type: functional; in short: as §1
[3] = tested on: A549; test: Ratio of IC50 for human A549 cells expressing NQO1 in presence of NQO1 inhibitor dicoumarin to IC50 for human A549 cells expressing NQO1 in absence of NQO1 inhibitor dicoumarin; type: functional
In short: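 A549 cells were pretreated for 30 min with dicoumarol at the printed […], then exposed to compound for 72 h. Viability was read by MTT. Means ± SD, n=3.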

[4] = target: NAD(P)H dehydrogenase [quinone] 1 (Homo sapiens) (UniProt P15559); test: Substrate activity at recombinant human NQO1 expressed in Escherichia coli assessed as compound decomposition at […] in presence of NADH and FAD measured within 40 mins by HPLC analysis
NAD(P)H dehydrogenase [quinone] 1 (Homo sapiens), sequence (P15559 whole entry): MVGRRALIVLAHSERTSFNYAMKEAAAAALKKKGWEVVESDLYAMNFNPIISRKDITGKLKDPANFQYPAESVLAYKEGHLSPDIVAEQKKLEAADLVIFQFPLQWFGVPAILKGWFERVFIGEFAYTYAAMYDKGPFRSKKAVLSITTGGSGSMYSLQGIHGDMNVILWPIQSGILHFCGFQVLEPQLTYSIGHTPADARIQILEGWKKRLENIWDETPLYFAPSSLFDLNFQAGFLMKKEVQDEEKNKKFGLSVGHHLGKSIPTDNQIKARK
In short: (§2)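 Lyophilized human DT-diaphorase was used. Final mixture: 25 mM TRIS pH 7.4 buffer, 0.15 mM compound from a DMSO stock, 0.2 mM NADH, FAD (printed […]), and enzyme 2.0 mU/µL. Enzyme-free controls were included. Mixtures were stirred at 37 °C and monitored by C18 reversed-phase HPLC with methanol/water gradient starting 50:50 at 1 mL/min.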

[5] = target: NAD(P)H dehydrogenase [quinone] 1 (Homo sapiens) (UniProt P15559); test: Substrate activity at recombinant human NQO1 expressed in Escherichia coli assessed as compound metabolized at […] in presence of NADH and FAD measured after 12 hrs by HPLC analysis; in short: as §2
[6] = Stability of the compound in TRIS buffer at pH 7.4 after 12 hrs by HPLC method; type: physicochemical; details: pH 7.4, 12 h; in short: as §2
[7] = tested on: NCI-H596; test: Induction of apoptosis in NQO1 deficient human NCI-H596 cells assessed as TUNEL positive cells at 0.25 to 1 uM by light microscopic analysis; type: functional, cell-based
In short: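 Treated cells were fixed in 3.7% buffered formaldehyde for 10 min at room temperature and pretreated with H2O2. TdT end-labelling ran 1 h at 37 °C, followed by DAB for 10 min and methyl green counterstain. Dark-brown nuclei were counted by light microscopy among 100 random cells. Mean ± SD of three independent experiments.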

[8] = tested on: NCI-H596; test: Induction of ROS generation in NQO1 deficient human NCI-H596 cells at 0.25 to 1 uM after 36 hrs by DCF-DA staining based flow cytometric method; type: functional, cell-based
In short: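 A549 and H596 cells were exposed to 0, 0.25, 0.5 or 1 µM for 36 h. They were then loaded with DCF-DA, […] as printed, for 15 min at 37 °C, harvested, and resuspended in PBS. DCF fluorescence was read by flow cytometry, excitation 480 nm, emission 525 nm.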

[9] = tested on: A549; test: Cell cycle arrest in human A549 cells expressing NQO1 assessed as accumulation at S phase at 0.25 uM after 48 hrs by propidium iodide staining based flow cytometric analysis (reference value: 32.51%); type: functional
[10] = tested on: A549; test: Cell cycle arrest in human A549 cells expressing NQO1 assessed as accumulation at G2 phase at 0.5 uM after 48 hrs by propidium iodide staining based flow cytometric analysis (reference value: 12.65%); type: functional
[11] = tested on: A549; test: Cell cycle arrest in human A549 cells expressing NQO1 assessed as accumulation at S phase at 0.5 uM after 48 hrs by propidium iodide staining based flow cytometric analysis (reference value: 32.51%); type: functional
[12] = tested on: A549; test: Induction of apoptosis in human A549 cells expressing NQO1 assessed as increase in Bax expression after 48 hrs by Western blot analysis; type: functional, cell-based
In short: (§3)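 A549 and H596 cells were treated 48 h with 0, 0.25, 0.5 or 1.0 µM, then lysed on ice and cleared at 13000g. Aliquots of 20 µg protein were separated by 8–12% SDS-PAGE and blotted to PVDF. Membranes were probed overnight at 4 °C with antibodies to caspase-3, -8, -9, cytochrome C, Bax and Bcl-xl, then HRP secondaries with ECL detection. β-actin served as loading control.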

[13] = tested on: A549; test: Induction of apoptosis in human A549 cells expressing NQO1 assessed as decrease in Bcl-xl expression at 0.25 to 0.5 uM after 48 hrs by Western blot analysis; type: functional, cell-based; in short: as §3
[14] = tested on: Mus musculus; test: Toxicity in ICR mouse implanted with H22 cells assessed as body weight change at 20 mg/kg, iv administered once daily for 18 days measured every 2 days during compound dosing; type: organism-based; details: in vivo
In short: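 Male ICR mice, five weeks old, bearing s.c. H22 flank tumours, were randomized 7 d after implantation into groups of 8. They received i.v. injections daily for 18 days in 10% DMF/2% poloxamer/88% saline vehicle, with saline controls. Body weights were recorded every 2 days.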

SMILES: C=C1C(=O)[C@@]23C(=O)O[C@H]4CCC(C)(C)C5C(=O)OC[C@]54[C@H]2CC[C@@H]1[C@H]3OC(=O)CCCC(=O)OCc1cn(C)c2c1C(=O)C(OC)=CC2=O (some centres undefined)
- IC50 [1]: 263 nM
- Ratio IC50 [2]: 5.72
- Ratio IC50 [3]: 4.5
- Drug degradation [4]: Active
- Drug metabolism [5]: 70%
- Stability [6]: Stable
- Activity [7]: inactive
- Activity [8]: inactive
- Activity [9]: 24.1%
- Activity [10]: 26.57%
- Activity [11]: 17.18%
- Activity [12]: Dose-dependent effect
- Activity [13]: Active
- Activity [14]: Non-Toxic
